Experiments:
[1] = organism: Homo sapiens; assay: Selectivity index, ratio of IC50 for recombinant human MAO-A to IC50 for recombinant human MAO-B
Procedure, shortened: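 The index was calculated as IC50(MAO-A)/IC50(MAO-B), giving selectivity for the MAO-B isoform.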

[2] = target: T1, Amine oxidase [flavin-containing] B (Homo sapiens, UniProt P27338); assay: Inhibition of recombinant human MAO-B assessed as inhibition of kynuramine conversion to fluorescent metabolite 4-hydroxyquinoline after 20 mins by fluorescence spectrophotometry
T1 sequence (P27338 whole entry): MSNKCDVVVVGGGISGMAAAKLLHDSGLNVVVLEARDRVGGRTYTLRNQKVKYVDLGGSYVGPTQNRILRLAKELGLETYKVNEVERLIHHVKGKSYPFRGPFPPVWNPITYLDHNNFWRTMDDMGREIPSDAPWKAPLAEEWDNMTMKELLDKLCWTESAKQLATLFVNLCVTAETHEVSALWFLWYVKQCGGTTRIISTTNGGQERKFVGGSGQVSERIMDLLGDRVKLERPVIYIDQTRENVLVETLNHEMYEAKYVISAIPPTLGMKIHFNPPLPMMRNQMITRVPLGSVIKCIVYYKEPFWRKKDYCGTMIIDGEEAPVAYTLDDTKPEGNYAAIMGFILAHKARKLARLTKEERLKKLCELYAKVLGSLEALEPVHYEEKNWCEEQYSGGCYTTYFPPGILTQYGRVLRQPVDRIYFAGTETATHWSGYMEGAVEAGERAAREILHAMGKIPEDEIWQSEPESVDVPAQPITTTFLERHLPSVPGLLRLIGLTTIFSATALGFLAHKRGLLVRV
Procedure, shortened: (§1)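 IC50 values were read from sigmoidal concentration–inhibition curves of enzyme activity plotted against log inhibitor concentration.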

[3] = target: T2, Amine oxidase [flavin-containing] A (Homo sapiens, UniProt P21397); assay: Inhibition of recombinant human MAO-A assessed as inhibition of kynuramine conversion to fluorescent metabolite 4-hydroxyquinoline after 20 mins by fluorescence spectrophotometry; procedure, shortened: as §1
T2 sequence (P21397 whole entry): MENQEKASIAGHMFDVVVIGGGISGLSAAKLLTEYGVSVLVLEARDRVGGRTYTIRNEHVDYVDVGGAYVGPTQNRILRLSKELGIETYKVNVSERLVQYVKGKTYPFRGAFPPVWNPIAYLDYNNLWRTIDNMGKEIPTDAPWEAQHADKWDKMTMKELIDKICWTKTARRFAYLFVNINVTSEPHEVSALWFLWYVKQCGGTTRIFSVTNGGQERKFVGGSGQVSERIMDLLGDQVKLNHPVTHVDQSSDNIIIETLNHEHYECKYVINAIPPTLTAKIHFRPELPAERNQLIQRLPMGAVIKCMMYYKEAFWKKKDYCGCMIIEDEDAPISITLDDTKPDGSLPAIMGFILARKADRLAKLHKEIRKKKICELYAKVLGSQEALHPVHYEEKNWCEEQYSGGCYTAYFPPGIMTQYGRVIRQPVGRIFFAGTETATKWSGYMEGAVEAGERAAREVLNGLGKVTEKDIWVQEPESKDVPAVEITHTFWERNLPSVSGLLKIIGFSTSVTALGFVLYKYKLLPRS

[4] = target: T2, Amine oxidase [flavin-containing] A; assay: Inhibition of recombinant human MAO-A assessed as inhibition of kynuramine conversion to fluorescent metabolite 4-hydroxyquinoline at 100 uM after 20 mins by fluorescence spectrophotometry
[5] = target: T1, Amine oxidase [flavin-containing] B; assay: Reversible inhibition of recombinant human MAO-B using kynuramine as substrate assessed as residual activity at 100 times IC50 preincubated for 30 mins followed by 100 fold dilution measured after 20 mins by fluorescence spectrophotometry relative to control
[6] = target: T1, Amine oxidase [flavin-containing] B; assay: Inhibition of recombinant human MAO-B assessed as inhibition of kynuramine conversion to fluorescent metabolite 4-hydroxyquinoline at 100 uM after 20 mins by fluorescence spectrophotometry

Row | Ratio IC50 [1] | IC50 [2] [µM] | IC50 [3] [µM] | inhibition (INH) [4] | Activity [5] [%] | inhibition (INH) [6] | Compound
1 | 82 | 0.62 | 50.6 |  |  |  | O=C1CCc2cc(OCc3cccc(Cl)c3)ccc2N1
2 | 173 | 0.13 | 22.5 |  |  |  | O=C1CCc2ccc(OCCCc3ccccc3)cc2N1
3 | 6 | 4.01 | 25.3 |  |  |  | O=C1CCc2cc(OCc3ccccc3)ccc2N1
4 | 69 | 0.284 | 19.7 |  |  |  | O=C1CCc2cc(OCCCc3ccccc3)ccc2N1
5 | 0.8 | 201 | 161 |  |  |  | O=C1CCc2cc(O)ccc2N1
6 |  |  |  | Not Active |  |  | O=C1CCc2ccc(OCc3cccc(Cl)c3)cc2N1
7 |  |  | 7.98 |  | 36 |  | O=C1CCc2ccc(OCc3cccc(Br)c3)cc2N1
8 | 144 | 0.086 | 12.4 |  |  |  | O=C1CCc2cc(OCc3cccc(Br)c3)ccc2N1
9 | 2380 | 0.038 | 90.4 |  |  |  | O=C1CCc2ccc(OCc3ccccc3)cc2N1
10 | 10 | 2.33 | 22.5 |  |  |  | O=C1CCc2cc(OCCc3ccccc3)ccc2N1
11 | 281 | 0.191 | 53.7 |  |  |  | O=C1CCc2ccc(OCCc3ccccc3)cc2N1
12 |  |  | 183 |  |  | Not Active | O=C1CCc2ccc(O)cc2N1
